Each structure is given as a SMILES string. In brackets after ≈: the same amount, converted by molar mass.

The first test has as its system Escherichia coli. As to the kind of experiment: Antibacterial activity against marA-overproducing Escherichia coli CR1000 harboring inactivated mhpT gene assessed as MarA-mediated multidrug resistance level by measuring fold change in MIC relative to MarA-deficient Escherichia coli CR2000. In kind it is functional.
Details: not given
A digest of the protocol:
(§1)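 Each inactivated gene was transferred into both the ΔmarR (CR1000) and the ΔmarRA (CR2000) BW25113 backgrounds. Each derivative was grown overnight in LB and tested by Etest on Mueller-Hinton plates, read after 20 h at 37°C, against cefoxitin, norfloxacin, chloramphenicol and minocycline. The MarA-mediated level compares the MIC in the ΔmarR derivative with the MIC in the matching ΔmarRA derivative.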
In the case of `CN(C)c1ccc(O)c2c1C[C@H]1C[C@H]3[C@H](N(C)C)C(O)=C(C(N)=O)C(=O)[C@@]3(O)C(O)=C1C2=O` [MINOCYCLINE], the Activity came to 100%.

The test system of a further test is Escherichia coli. As to the kind of experiment: Antibacterial activity against MarA-deficient Escherichia coli CR2000 after 20 hrs by Etest method. It is filed as functional. To be noted: CR2000, 20 h. Put shortly: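 Overnight LB-grown cultures (37°C, agitation) of the ΔmarRA strain (BW25113 background) tested on Mueller-Hinton plates with Etest strips per manufacturer's instructions. MIC read after 20 h at 37°C.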
Consider `CN(C)c1ccc(O)c2c1C[C@H]1C[C@H]3[C@H](N(C)C)C(O)=C(C(N)=O)C(=O)[C@@]3(O)C(O)=C1C2=O` [MINOCYCLINE], for which 2.4 mg/L (≈ 5.25 µM) was the least that counted as inhibitory (MIC).

For the next test, the system named is Escherichia coli. Kind of test: Ratio of MIC for marA-overproducing Escherichia coli CR1000 to MIC for MarA-deficient Escherichia coli CR2000. In kind it is functional.
Details: not given
Put shortly:
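MICs measured by Etest on Mueller-Hinton plates, read after 20 h at 37°C, for the ΔmarR strain (constitutive chromosomal marA overexpression) and the ΔmarRA strain (BW25113 background), both grown overnight in LB at 37°C. MarA-mediated MDR expressed as the ΔmarR/ΔmarRA MIC ratio.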
For the compound `CN(C)c1ccc(O)c2c1C[C@H]1C[C@H]3[C@H](N(C)C)C(O)=C(C(N)=O)C(=O)[C@@]3(O)C(O)=C1C2=O` [MINOCYCLINE], the Ratio came to 2.

A further test has as its system Escherichia coli. As to the kind of experiment: Antibacterial activity against marA-overproducing Escherichia coli CR1000 harboring inactivated nikD gene assessed as MarA-mediated multidrug resistance level by measuring fold change in MIC relative to MarA-deficient Escherichia coli CR2000. It is filed as functional.
Details: not given
A digest of the protocol:
as §1
Regarding `CN(C)c1ccc(O)c2c1C[C@H]1C[C@H]3[C@H](N(C)C)C(O)=C(C(N)=O)C(=O)[C@@]3(O)C(O)=C1C2=O` [MINOCYCLINE], the Activity is 125%.

A further test relates to Escherichia coli. As to the kind of experiment: Antibacterial activity against marA-overproducing Escherichia coli CR1000 harboring inactivated degP gene assessed as MarA-mediated multidrug resistance level by measuring fold change in MIC relative to MarA-deficient Escherichia coli CR2000. In kind it is functional.
Details: not given
Put shortly:
as §1
For the compound `CN(C)c1ccc(O)c2c1C[C@H]1C[C@H]3[C@H](N(C)C)C(O)=C(C(N)=O)C(=O)[C@@]3(O)C(O)=C1C2=O` [MINOCYCLINE], the Activity is reported as 100%.

In another test the test system is Escherichia coli. Kind of test: Antibacterial activity against marA-overproducing Escherichia coli CR1000 harboring inactivated damX gene assessed as MarA-mediated multidrug resistance level by measuring fold decrease in MIC relative to MarA-deficient Escherichia coli CR2000. In kind it is functional. More on the design: scale not given: the % may be the effect or the level left.
Details: not given
Put shortly: as §1
Regarding `CN(C)c1ccc(O)c2c1C[C@H]1C[C@H]3[C@H](N(C)C)C(O)=C(C(N)=O)C(=O)[C@@]3(O)C(O)=C1C2=O` [MINOCYCLINE], the Activity worked out at 30%.

For another test, the system named is Escherichia coli. As to the kind of experiment: Antibacterial activity against marA-overproducing Escherichia coli CR1000 harboring inactivated tolC gene assessed as MarA-mediated multidrug resistance level by measuring fold decrease in MIC relative to MarA-deficient Escherichia coli CR2000. In kind it is functional. On the set-up: scale not given: the % may be the effect or the level left.
Details: not given
Put shortly:
as §1
Consider `CN(C)c1ccc(O)c2c1C[C@H]1C[C@H]3[C@H](N(C)C)C(O)=C(C(N)=O)C(=O)[C@@]3(O)C(O)=C1C2=O` [MINOCYCLINE], for which the Activity was found to be 40%.

Another test has as its system Escherichia coli. Kind of test: Antibacterial activity against marA-overproducing Escherichia coli CR1000 harboring inactivated crp gene assessed as MarA-mediated multidrug resistance level by measuring fold change in MIC relative to MarA-deficient Escherichia coli CR2000. It is filed as functional.
Details: not given
Put shortly:
as §1
For `CN(C)c1ccc(O)c2c1C[C@H]1C[C@H]3[C@H](N(C)C)C(O)=C(C(N)=O)C(=O)[C@@]3(O)C(O)=C1C2=O` [MINOCYCLINE], the Activity is recorded as 38%.

The subject of the next test is Escherichia coli. As to the kind of experiment: Antibacterial activity against marA-overproducing Escherichia coli CR1000 harboring inactivated yibLp gene assessed as MarA-mediated multidrug resistance level by measuring fold change in MIC relative to MarA-deficient Escherichia coli CR2000.
Details: not given
It is filed as functional. Put shortly:
as §1
For `CN(C)c1ccc(O)c2c1C[C@H]1C[C@H]3[C@H](N(C)C)C(O)=C(C(N)=O)C(=O)[C@@]3(O)C(O)=C1C2=O` [MINOCYCLINE], the Activity is on record as 100%.

A further test relates to Escherichia coli. As to the kind of experiment: Antibacterial activity against marA-overproducing Escherichia coli CR1000 harboring inactivated yniDp gene assessed as MarA-mediated multidrug resistance level by measuring fold change in MIC relative to MarA-deficient Escherichia coli CR2000. In kind it is functional.
Details: not given
A digest of the protocol: as §1
As to `CN(C)c1ccc(O)c2c1C[C@H]1C[C@H]3[C@H](N(C)C)C(O)=C(C(N)=O)C(=O)[C@@]3(O)C(O)=C1C2=O` [MINOCYCLINE], the Activity was 50%.

Another test concerns Escherichia coli. Kind of test: Antibacterial activity against marA-overproducing Escherichia coli CR1000 harboring inactivated acrA gene assessed as MarA-mediated multidrug resistance level by measuring fold decrease in MIC relative to MarA-deficient Escherichia coli CR2000. In kind it is functional. More on the design: scale not given: the % may be the effect or the level left.
Details: not given
A digest of the protocol:
as §1
As for `CN(C)c1ccc(O)c2c1C[C@H]1C[C@H]3[C@H](N(C)C)C(O)=C(C(N)=O)C(=O)[C@@]3(O)C(O)=C1C2=O` [MINOCYCLINE], the Activity is on record as 40%.

A further test deals with Escherichia coli. As to the kind of experiment: Antibacterial activity against marA-overproducing Escherichia coli CR1000 harboring inactivated treC gene assessed as MarA-mediated multidrug resistance level by measuring fold change in MIC relative to MarA-deficient Escherichia coli CR2000. In kind it is functional.
Details: not given
Put shortly: as §1
On to `CN(C)c1ccc(O)c2c1C[C@H]1C[C@H]3[C@H](N(C)C)C(O)=C(C(N)=O)C(=O)[C@@]3(O)C(O)=C1C2=O` [MINOCYCLINE], for which the Activity is on record as 100%.

In a further test the test system is Escherichia coli. Kind of test: Antibacterial activity against wild-type Escherichia coli BW25113 after 20 hrs by Etest method. It is filed as functional. As to conditions: BW25113, 20 h. Put shortly: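 MICs by Etest strips on Mueller-Hinton plates, following the manufacturer's specifications. Cells came from overnight liquid cultures in LB at 37°C with agitation. Plates were read after 20 h at 37°C. Antibiotics tested were cefoxitin, norfloxacin, chloramphenicol and minocycline.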
Consider `CN(C)c1ccc(O)c2c1C[C@H]1C[C@H]3[C@H](N(C)C)C(O)=C(C(N)=O)C(=O)[C@@]3(O)C(O)=C1C2=O` [MINOCYCLINE], for which the minimal inhibitory concentration (MIC) (commonly the lowest concentration found to suppress growth) was found to be 3.3 mg/L (≈ 7.21 µM).

The next test concerns Escherichia coli. Kind of test: Antibacterial activity against marA-overproducing Escherichia coli CR1000 harboring inactivated pcnB gene assessed as MarA-mediated multidrug resistance level by measuring fold decrease in MIC relative to MarA-deficient Escherichia coli CR2000. It is filed as functional. On the set-up: scale not given: the % may be the effect or the level left.
Details: not given
A digest of the protocol: as §1
As to `CN(C)c1ccc(O)c2c1C[C@H]1C[C@H]3[C@H](N(C)C)C(O)=C(C(N)=O)C(=O)[C@@]3(O)C(O)=C1C2=O` [MINOCYCLINE], the Activity turned out to be 30%.

The values are drawn from ChEMBL document CHEMBL1687757, “Many chromosomal genes modulate MarA-mediated multidrug resistance in Escherichia coli” (2010).
